What was measured:
NTPDase2 = target: T1, NTPDase2 (Homo sapiens, UniProt Q9Y5L3); assay: NTPDase2 hydrolysis assay; type: in vitro ADME; details: 100 μM substrate; vs 100 μM ATP set at 100%
T1 sequence (Q9Y5L3 1-495): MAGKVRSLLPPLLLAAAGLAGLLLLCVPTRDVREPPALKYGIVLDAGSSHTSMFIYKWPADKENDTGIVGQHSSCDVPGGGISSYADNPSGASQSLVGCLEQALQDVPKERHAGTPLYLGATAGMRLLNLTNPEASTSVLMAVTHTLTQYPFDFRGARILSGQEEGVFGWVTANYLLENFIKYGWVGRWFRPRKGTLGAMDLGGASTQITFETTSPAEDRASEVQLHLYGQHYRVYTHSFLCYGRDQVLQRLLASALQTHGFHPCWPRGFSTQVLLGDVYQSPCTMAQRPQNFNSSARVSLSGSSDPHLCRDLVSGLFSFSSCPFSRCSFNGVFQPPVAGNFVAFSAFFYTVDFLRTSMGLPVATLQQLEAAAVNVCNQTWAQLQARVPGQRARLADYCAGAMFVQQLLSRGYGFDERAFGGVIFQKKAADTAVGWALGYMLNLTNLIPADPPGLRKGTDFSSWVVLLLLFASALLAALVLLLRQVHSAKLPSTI
Summary of the method: (§1)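 Enzymes were transiently expressed in COS-7 cells. Crude protein extracts were made by sonication, 300g clearing at 4 °C and storage at −80 °C, with protein measured by Bradford. Extract was preincubated 3 min at 37 °C in Tris-Ringer buffer, pH 7.4. […] Activity of untransfected-cell extract was subtracted.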

NTPDase3 = target: T2, NTPDase3 (Homo sapiens, UniProt O75355); assay: NTPDase3 hydrolysis assay; type: in vitro ADME; details: 100 μM substrate; vs 100 μM ATP set at 100%
T2 sequence (O75355 1-529): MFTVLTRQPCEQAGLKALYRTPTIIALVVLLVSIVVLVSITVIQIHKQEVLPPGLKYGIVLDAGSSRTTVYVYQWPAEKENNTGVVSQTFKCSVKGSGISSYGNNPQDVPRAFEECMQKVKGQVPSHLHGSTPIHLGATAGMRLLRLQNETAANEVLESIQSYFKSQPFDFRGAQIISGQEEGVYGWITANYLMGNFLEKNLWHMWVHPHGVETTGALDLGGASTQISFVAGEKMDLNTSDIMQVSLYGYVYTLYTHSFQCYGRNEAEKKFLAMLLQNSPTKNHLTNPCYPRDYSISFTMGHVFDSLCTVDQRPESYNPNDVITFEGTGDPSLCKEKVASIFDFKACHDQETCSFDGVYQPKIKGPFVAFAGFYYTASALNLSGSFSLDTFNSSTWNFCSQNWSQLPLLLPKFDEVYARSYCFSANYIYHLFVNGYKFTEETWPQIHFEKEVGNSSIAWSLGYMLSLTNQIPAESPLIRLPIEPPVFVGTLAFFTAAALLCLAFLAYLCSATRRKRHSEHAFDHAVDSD
Summary of the method: as §1

NTPDase1 = target: T3, NTPDase1 (Homo sapiens, UniProt P49961); assay: NTPDase1 hydrolysis assay; type: in vitro ADME; details: 100 μM substrate; vs 100 μM ATP set at 100%
T3 sequence (P49961 1-510): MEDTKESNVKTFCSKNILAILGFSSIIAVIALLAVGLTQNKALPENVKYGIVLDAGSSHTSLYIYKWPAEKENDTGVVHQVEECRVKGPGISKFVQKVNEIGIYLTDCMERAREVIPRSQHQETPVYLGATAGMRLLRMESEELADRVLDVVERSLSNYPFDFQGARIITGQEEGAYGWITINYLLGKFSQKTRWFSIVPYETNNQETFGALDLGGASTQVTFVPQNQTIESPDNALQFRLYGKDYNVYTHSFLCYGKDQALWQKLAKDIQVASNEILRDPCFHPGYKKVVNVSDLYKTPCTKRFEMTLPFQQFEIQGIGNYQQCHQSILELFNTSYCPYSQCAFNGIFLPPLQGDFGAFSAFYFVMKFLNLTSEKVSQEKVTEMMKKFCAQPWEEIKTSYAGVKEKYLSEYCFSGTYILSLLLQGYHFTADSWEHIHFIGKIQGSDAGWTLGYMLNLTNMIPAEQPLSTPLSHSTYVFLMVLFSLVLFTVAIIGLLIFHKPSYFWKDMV

human NPP3 = target: T4, human NPP3 (Homo sapiens, UniProt O14638); assay: NPP3 hydrolysis assay; type: in vitro ADME; details: 100 μM substrate; vs 100 μM ATP set at 100%
T4 sequence (O14638 1-875): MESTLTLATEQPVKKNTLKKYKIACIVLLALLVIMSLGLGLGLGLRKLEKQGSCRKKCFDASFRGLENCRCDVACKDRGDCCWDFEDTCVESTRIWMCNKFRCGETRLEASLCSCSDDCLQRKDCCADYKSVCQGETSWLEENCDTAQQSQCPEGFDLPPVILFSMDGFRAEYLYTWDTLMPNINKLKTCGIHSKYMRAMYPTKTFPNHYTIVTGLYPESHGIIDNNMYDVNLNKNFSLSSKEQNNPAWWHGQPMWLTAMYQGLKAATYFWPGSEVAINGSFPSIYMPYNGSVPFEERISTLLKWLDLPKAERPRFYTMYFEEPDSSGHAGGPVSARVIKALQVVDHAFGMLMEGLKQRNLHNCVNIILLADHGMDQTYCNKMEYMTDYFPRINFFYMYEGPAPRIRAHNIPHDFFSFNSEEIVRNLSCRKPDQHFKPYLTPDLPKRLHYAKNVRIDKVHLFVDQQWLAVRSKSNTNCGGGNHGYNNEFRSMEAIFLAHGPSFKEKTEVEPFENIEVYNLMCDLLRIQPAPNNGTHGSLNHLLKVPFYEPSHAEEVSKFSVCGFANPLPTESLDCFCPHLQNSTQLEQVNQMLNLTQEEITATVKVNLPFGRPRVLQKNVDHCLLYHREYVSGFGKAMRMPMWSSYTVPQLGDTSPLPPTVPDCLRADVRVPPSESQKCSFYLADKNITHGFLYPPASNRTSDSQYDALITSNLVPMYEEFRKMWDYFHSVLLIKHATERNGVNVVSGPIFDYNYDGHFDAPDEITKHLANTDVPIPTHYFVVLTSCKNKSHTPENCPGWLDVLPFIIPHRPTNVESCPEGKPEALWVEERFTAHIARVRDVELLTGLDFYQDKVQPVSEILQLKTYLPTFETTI

turkey P2Y1 receptor = turkey P2Y1 receptor (Meleagris gallopavo, UniProt P49652); type: cell-based; details: B isomer vs A isomer
Sequence of turkey P2Y1 receptor (P49652 whole entry): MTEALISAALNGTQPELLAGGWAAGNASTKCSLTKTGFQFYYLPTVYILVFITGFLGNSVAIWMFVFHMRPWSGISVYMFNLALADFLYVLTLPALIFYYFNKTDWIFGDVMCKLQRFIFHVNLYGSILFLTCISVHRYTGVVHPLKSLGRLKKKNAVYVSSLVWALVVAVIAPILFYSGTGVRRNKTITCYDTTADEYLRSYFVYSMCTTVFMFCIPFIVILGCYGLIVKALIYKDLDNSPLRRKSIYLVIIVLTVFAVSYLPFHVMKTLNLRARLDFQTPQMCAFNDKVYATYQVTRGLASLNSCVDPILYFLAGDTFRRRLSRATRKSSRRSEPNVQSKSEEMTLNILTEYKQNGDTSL

BP(=O)(OC[C@H]1O[C@@H](n2cnc3c(N)nc(SC)nc32)[C@H](O)[C@@H]1O)OP(=O)(O)C(Cl)(Cl)P(=O)(O)O (stereo partly drawn) [analogue 12B, 2-MeS-adenosine-5′-O-(α-boranotriphosphate)-β,γ-CCl2]
relative hydrolysis by NTPDase2 (NTPDase2): completely resistant | relative hydrolysis by NTPDase3 (NTPDase3): completely resistant | relative hydrolysis by NTPDase1 (NTPDase1): completely resistant | relative hydrolysis by NPP3 (human NPP3): completely resistant | fold less potent at P2Y1R than the A isomer 12A (turkey P2Y1 receptor): 2 fold

From article PMC4358770 (Journal of medicinal chemistry, 2010)
